Data from ChEMBL document CHEMBL1764948, “Diversonol and blennolide derivatives from the endophytic fungus Microdiplodia sp.: absolute configuration of diversonol” (2011).
≈ marks a conversion by molar mass, not a printed value. Calls of active or inactive are those of the source. No cut-off for these calls is given here.

Key:
Priestia megaterium = experiment: Antibacterial activity against Bacillus megaterium by microtiter plate assay; assay type: functional, organism-based
Outline: (§1)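 Minimum inhibitory concentration determined in liquid medium in microtiter wells.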

Legionella pneumophila = experiment: Antibacterial activity against Legionella pneumophila Corby by microtiter plate assay; assay type: functional
Outline: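 Broth microdilution MIC in liquid medium in microtiter wells. Legionella pneumophila Corby grown in YEB medium (10 g ACES, 10 g yeast extract per 1000 mL water, pH 6.9, plus supplements). Value reported as the minimum inhibitory concentration.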

Escherichia coli = experiment: Antibacterial activity against Escherichia coli K-12 by microtiter plate assay; assay type: functional, organism-based; outline: as §1
Microbotryum violaceum = experiment: Antifungal activity against Microbotryum violaceum assessed as zone of inhibition measured as radius at 50 ug by agar diffusion assay; assay type: functional; conditions: for zone of inhibition at 50 µg/disc: read-out: IZ
Outline: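 Samples at 1 mg/mL in acetone; 50 μg applied to a 9 mm sterile filter disk on MPY agar. The plate was then sprayed with a Microbotryum violaceum suspension and incubated at 20 °C. The inhibition zone radius was measured in mm from the disk centre.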

## C[C@H]1Oc2cccc(O)c2C(=O)[C@@H]1O
Priestia megaterium
  Activity: inactive
Legionella pneumophila
  MIC: 1000 µg/mL (≈ 5.15 mM)
Escherichia coli
  Activity: inactive

## CC(C)=O [ACETONE]
Microbotryum violaceum
  zone of inhibition at 50 µg/disc: 0 mm

## C[C@@H]1C[C@@H]([C@H](O)CC2CC(=O)NC(=O)C2)C(=O)[C@@H](C)C1 [CYCLOHEXIMIDE]
Microbotryum violaceum
  zone of inhibition at 50 µg/disc: 50 mm

## Cc1cc(O)c2c(c1)O[C@@]1(C)[C@@H](O)CC[C@H](O)[C@]1(O)C2=O [DIVERSONOL]
Priestia megaterium
  Activity: inactive
Microbotryum violaceum
  zone of inhibition at 50 µg/disc: 0 mm
Legionella pneumophila
  MIC: 1000 µg/mL (≈ 3.4 mM)
Escherichia coli
  Activity: inactive

## CC(C)[C@@H](C)/C=C/[C@@H](C)[C@H]1CC[C@H]2C3=CC=C4C[C@@H](O)CC[C@]4(C)[C@H]3CC[C@]12C [ERGOSTEROL]
Priestia megaterium
  Activity: inactive
Microbotryum violaceum
  Activity: inactive
Legionella pneumophila
  MIC: 250 µg/mL (≈ 0.63 mM)
Escherichia coli
  Activity: inactive

## NC[C@H]1O[C@H](O[C@H]2[C@H](O)[C@@H](O[C@H]3O[C@H](CO)[C@@H](O)[C@H](N)[C@H]3O)[C@H](N)C[C@@H]2N)[C@H](O)[C@@H](O)[C@@H]1O [KANAMYCIN]
Legionella pneumophila
  MIC: 12.5 µg/mL (≈ 0.0258 mM)

## COC1=CC(=O)[C@@H](O)[C@@]2(O)C(=O)c3c(O)cc(C)cc3O[C@]12C [MICRODIPLODIASOLOL]
Priestia megaterium
  Activity: inactive
Microbotryum violaceum
  zone of inhibition at 50 µg/disc: 6 mm
Legionella pneumophila
  MIC: 1000 µg/mL (≈ 3.12 mM)
Escherichia coli
  Activity: inactive

## C[C@@]12Oc3cc(CO)cc(O)c3C(=O)[C@@]1(O)[C@@H](O)CC[C@@H]2O [MICRODIPLODIASOL]
Priestia megaterium
  Activity: inactive
Legionella pneumophila
  MIC: 125 µg/mL (≈ 0.403 mM)
Escherichia coli
  Activity: inactive

## C[C@]1([C@H]2CCC(=O)O2)CC(=O)c2c(O)cc(O)cc2O1 [MICRODIPLODIASONE]
Priestia megaterium
  Activity: inactive
Microbotryum violaceum
  zone of inhibition at 50 µg/disc: 0 mm
Legionella pneumophila
  MIC: 1000 µg/mL (≈ 3.59 mM)
Escherichia coli
  Activity: inactive

## CC1(C)S[C@@H]2[C@H](NC(=O)Cc3ccccc3)C(=O)N2[C@H]1C(=O)O [PENICILLIN G]
Microbotryum violaceum
  zone of inhibition at 50 µg/disc: 0 mm

## CN(C)[C@@H]1C(O)=C(C(N)=O)C(=O)[C@@]2(O)C(O)=C3C(=O)c4c(O)cccc4[C@@](C)(O)[C@H]3C[C@@H]12 [TETRACYCLINE]
Microbotryum violaceum
  zone of inhibition at 50 µg/disc: 0 mm

## NYSTATIN
Microbotryum violaceum
  inhibition zone (IZ): 20 mm
